# NR1D1 modulator – Rev-erb alpha (human) modulation | activity, % at 10 µM | P20393 | Rev-erbα–FITC-DNA binding, fluorescence polarization, 90 min | 0.79% of 370,000 active;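 active = activity above about 14%, limit read from the data; passing the limit was not always enough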;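 note: 0% = DMSO wells with 35 nM protein and 100% = DMSO wells with 750 nM protein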
# NR2E3 ag-1 – activates human photoreceptor nuclear receptor NR2E3 | Q9Y5X4 | GST-NR2E3/biotin-RetCOR TR-FRET, 1536-well | inhibition of corepressor binding, % at 4.78 µM | 0.12% of 320,000 active;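 active = percent inhibition above the cutoff of mean plus 3 SD of all tested compounds, set per screening campaign, cut at about 20% in these data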;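 note: 0% = DMSO wells and 100% = biotin wells as full block of FRET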
#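 Material – GST-tagged NR2E3 plus biotinylated RetCOR corepressor · Quantity – NR2E3 fusion 1.35 nM · Times – 5 h incubation at 4 °C · Medium – pH 7.5 Tris-based buffer · Technique – TR-FRET, Eu(K)-anti-GST donor, streptavidin-D2 acceptor, ex 340, em 617/671 nm · Benchmarks – high control biotin, low control 0.6% DMSO · Format – 1536-well plates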
# PG9 Ab binder – small molecules binding HIV-1 gp120 antibody PG9; TR-FRET gp120-PG9 antibody binding; inhibition, % at 6.7 µM; 0.43% of 360,000 active; in the data active = inhibition above about 8.5%
# Neddyl block – cullin neddylation inhibition. calls only at 25 µM. P61081+Q13564. TR-FRET cullin neddylation, biochemical. AID 651699. 0.58% of 360,000 active; in the data active = inhibition above about 36%
# Target sequence (P61081 whole entry, looked up): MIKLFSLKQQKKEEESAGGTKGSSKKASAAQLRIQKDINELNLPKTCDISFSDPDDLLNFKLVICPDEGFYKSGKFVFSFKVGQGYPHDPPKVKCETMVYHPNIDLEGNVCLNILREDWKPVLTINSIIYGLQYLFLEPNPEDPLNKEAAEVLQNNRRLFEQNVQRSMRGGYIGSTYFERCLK
# Target sequence (Q13564 whole entry, looked up): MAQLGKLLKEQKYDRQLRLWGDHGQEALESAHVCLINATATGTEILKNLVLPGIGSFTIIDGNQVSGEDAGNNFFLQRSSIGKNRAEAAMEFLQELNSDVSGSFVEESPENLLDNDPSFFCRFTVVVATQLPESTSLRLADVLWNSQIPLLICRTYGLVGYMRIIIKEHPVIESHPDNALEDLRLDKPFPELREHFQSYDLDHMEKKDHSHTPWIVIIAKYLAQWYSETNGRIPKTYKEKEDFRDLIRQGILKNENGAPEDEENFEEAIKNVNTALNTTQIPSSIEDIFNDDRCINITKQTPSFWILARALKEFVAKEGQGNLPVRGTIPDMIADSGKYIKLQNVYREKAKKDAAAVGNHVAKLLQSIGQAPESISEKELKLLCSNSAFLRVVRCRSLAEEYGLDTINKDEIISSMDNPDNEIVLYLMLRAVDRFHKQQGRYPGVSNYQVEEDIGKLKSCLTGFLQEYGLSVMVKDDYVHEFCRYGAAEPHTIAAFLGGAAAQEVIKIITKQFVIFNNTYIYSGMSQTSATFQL
# NR2E3 ag-2 – agonists of human NR2E3 nuclear receptor | Q9Y5X4 | CHO-S Gal4-NCOR/VP16-NR2E3 two-hybrid, luciferase | inhibition of corepressor binding, % at 3.98 µM | 0.35% of 360,000 active;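 active = inhibition above the mean of all tested compounds plus 3 SD, cut at about 70% in these data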;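 note: 0% = DMSO with NR2E3 transfected cells and 100% = cells lacking NR2E3 construct; higher means lower luciferase signal from less NR2E3 corepressor binding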
# NR2E3 ag conf – confirmation of human NR2E3 agonists; AID 624378; inhibition, % at 3.98 µM; 51% of 2,300 active; CHO-S mammalian two-hybrid NR2E3-NCOR, luciferase luminescence; shares compounds with NR2E3 ag-2;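 active = average inhibition above a cutoff equal to the mean inhibition of all tested compounds plus one SD, cut at about 70% in these data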;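 note: 0% = DMSO in NR2E3 cells and 100% = DMSO in cells lacking NR2E3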
# GAL4-VP16 luc – reduces GAL4-VP16 reporter signal in NR2E3 counterscreen. shares compounds with NR2E3 ag-2. CHO-S GAL4-VP16 luciferase reporter, luminescence. inhibition, % at 3.98 µM. 29% of 2,300 active. AID 624379;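 active = mean inhibition above a cutoff equal to the average over all tested compounds plus one standard deviation, cut at about 70% in these data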;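 note: luciferase from a UAS reporter driven by GAL4-VP16 transactivation; 0% = DMSO with VP16-transfected cells and 100% = DMSO with cells lacking VP16; higher means less reporter light so more repression of VP16 activity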
# * hit, by the source's call; i = inactive; nt = no result given. Sampled rows, rich in hits. Any-hit rate of the full collection: about 2%.
SMILES,NR1D1 modulator,NR2E3 ag-1,PG9 Ab binder,Neddyl block,NR2E3 ag-2,NR2E3 ag conf,GAL4-VP16 luc
CC1(C)O[C@@H]2CC3C4CCC5=CC(=O)C=C[C@]5(C)[C@@]4(F)[C@@H](O)C[C@]3(C)[C@]2(C(=O)CO)O1 (some centres undefined),0.5,nt,nt,nt,nt,nt,nt
CN(C)c1ccc(C=c2c3ccccc3n3c2cc(-c2ccccc2)[n+]3C)cc1,-15.4,nt,-15.8,i,80.5*,92.8*,68.5
CC1c2cc3c(cc2CCN1C(=O)c1ccc(C(F)(F)F)cc1)OCCCO3 (centres undefined),6.1,-2.4,0.4,i,58.6,21.1,39.2
Cc1cc(C)c(C(O)c2ncc(-c3cccc4ccccc34)[nH]2)c(C)c1 (centres undefined),7.6,nt,-1.7,i,-0.3,nt,nt
CNc1nc2c(c(=O)n(C)c(=O)n2C)n1Cc1ccccc1,-3.4,2.3,-0.7,i,55.6,14.8,28.0
COc1cc(C2C(C(=O)c3ccco3)=C(O)C(=O)N2CCc2ccccc2)ccc1O (centres undefined),-2.2,1.3,-1.1,i,-25.7,nt,nt
O=C(CSc1cccc[n+]1[O-])CSc1cccc[n+]1[O-],-0.1,-0.3,-2.9,i,68.8,-4.3,-7.6
CCn1c(=O)cc(SCC(=O)Nc2ccc(C)cn2)c2ccccc21,-2.9,-4.7,22.5*,i,74.5*,95.1*,17.1
O=S1(=O)c2c(cccc2N2CCSCC2)Oc2ccccc2CN1Cc1cn(Cc2ccc(C(F)(F)F)cc2)nn1,1.8,nt,nt,nt,nt,nt,nt
O=C(CCCc1ccccc1)c1ccc2c(c1)OCCO2,8.2,1.9,0.5,i,64.2,21.2,12.3
O=c1[nH]c(SCc2ccc(Cl)cc2)nc2ccsc12,-6.2,-0.4,-1.0,nt,nt,nt,nt
CC(=NNc1cc(C)c2ccccc2n1)c1ccccn1,0.6,nt,-2.3,nt,nt,nt,nt
COc1ccc2c(c1)CO[C@H]([C@H](O)COC(C)=O)[C@H]2/C=C/c1ccccc1,9.7,nt,nt,nt,nt,nt,nt
NC(=O)OC[C@@H]1[C@H](NC(=O)/C(=N\OCC(=O)O)c2csc(N)n2)C(=O)N1S(=O)(=O)O,-1.3,nt,nt,nt,nt,nt,nt
O[C@H](COc1cc(F)cc(F)c1)CN1CCC(C(O)(c2ccccc2)c2ccccc2)CC1,-0.9,nt,nt,nt,nt,nt,nt
CCCn1c(N)c(N(CCOC)C(=O)c2ccc(N(C)S(=O)(=O)c3ccc(C)cc3)cc2)c(=O)[nH]c1=O,-7.8,0.5,-0.5,i,17.2,nt,nt
Cc1cc(C(=O)CSc2nnc3ccccn23)c(C)n1-c1ccccc1,-0.8,-1.1,0.7,i,61.6,97.7*,-74.1
CC(=NNc1nc2ccccc2s1)c1ccncn1,-3.4,nt,-1.8,i,63.2,-208.0,-202.7
O=C1CSC(=S)N1N=Cc1c(F)cccc1Cl,2.5,nt,-0.3,i,-25.1,nt,nt
CCCn1c(CNc2ccc(Br)cc2)nc2ccccc21,-5.3,-0.6,-2.7,i,54.3,26.8,21.7
COC(=O)CCn1c(C)cc(C(=O)COc2ccccc2C(N)=O)c1C,0.4,3.5,-0.6,i,-0.3,nt,nt
NC(=O)c1nnn(Cc2cc(Cl)c(C(=O)c3ccc(Cl)cc3)c(Cl)c2)c1N,2.8,nt,-2.4,i,91.5*,96.0*,82.3*
CC(=O)c1cccc(NC(=O)N2CCCCCC2)c1,0.4,0.4,-1.0,i,-15.9,nt,nt
Cc1nc(NCc2ccco2)c2c(C)c(C)sc2n1,6.2,5.1,-1.3,i,97.0*,95.4*,68.1
Cc1ccccc1N1CCN(S(=O)(=O)c2ccc3c(c2)oc(=O)n3C)CC1,-1.9,nt,nt,nt,nt,nt,nt
SMILES,NR1D1 modulator,NR2E3 ag-1,PG9 Ab binder,Neddyl block,NR2E3 ag-2,NR2E3 ag conf,GAL4-VP16 luc
Clc1ccc(-c2noc(CSc3nnc(-c4ccncc4)n3-c3ccccc3)n2)cc1,6.0,4.1,1.8,i,63.8,61.5,30.6
COc1ccc(/C=C/C(=O)NC(=S)NNC(=O)c2cccnc2)cc1,1.0,-1.9,-0.5,i,-59.1,nt,nt
CCCCCCCCN1C(=O)[C@@H](CC(=O)NCc2cccs2)C[C@@]2(C(=O)OC)C1=C[C@H](C(C)C)O[C@@H]2C1CC1,2.5,nt,nt,nt,nt,nt,nt
CC(=O)c1ccc(OCc2cc(C(=O)N3CCC(c4ccncc4)CC3)no2)cc1,-2.8,-4.3,-3.3,i,89.9*,71.4*,73.9*
COc1cc(CCc2ccccc2)c(C(=O)O)c(O)c1C/C=C(/C)CCC=C(C)C,1.8,nt,0.6,i,50.2,98.4*,71.3*
COC(=O)C1CN(Cc2ccc(F)cc2)CCS(=O)(=O)N1Cc1cn(CCOC(C)=O)nn1 (centres undefined),-3.3,nt,nt,nt,nt,nt,nt
CC(=O)c1cccc(N=c2scc(-c3ccc(S(=O)(=O)N4CCOCC4)cc3)n2CCO)c1,-0.1,-0.7,-3.4,i,68.0,81.5*,77.1*
CC(=O)Nc1ccc(S(=O)(=O)N2CCN=C2SCc2ccc([N+](=O)[O-])cc2)cc1,1.3,-0.5,0.5,i,49.9,78.7*,48.7
COc1ccc2sc(-c3ccc(S(C)(=O)=O)cc3)c(-c3ccc4c(c3)OCCO4)c2c1,13.2,nt,-1.0,i,11.5,nt,nt
CC(CN1CCN(CCOCCO)CC1)CN1c2ccccc2Sc2ccc(Cl)cc21 (centres undefined),-0.8,nt,-1.2,i,48.9,26.4,6.5
COCCCNC(=O)C[C@H]1C[C@@]2(C(=O)OC)C(=C[C@H](C(C)C)O[C@@H]2C2CC2)N(CCc2ccc(OC)c(OC)c2)C1=O,-6.4,nt,nt,nt,nt,nt,nt
CCOc1ccc(S(=O)(=O)N2CCC(C(=O)N3CCN(c4ccccc4F)CC3)CC2)cc1C,-4.0,-2.4,-0.3,i,47.8,6.3,43.7
CCC(NC(=O)Nc1nnc(C(F)(F)F)s1)(C(F)(F)F)C(F)(F)F,-5.1,4.6,0.4,i,104.3*,97.3*,90.4*
O=C(COC(=O)C1CC2C=CC1C2)Nc1ccc([N+](=O)[O-])cc1 (centres undefined),1.9,nt,-0.3,i,-25.3,nt,nt
CC(C)NC(=O)N[C@@H]1C[C@@H]2O[C@@H](CO)CC[C@@H]2O[C@@H]1CCc1ccc(-c2ccccc2F)cc1,6.1,nt,nt,nt,nt,nt,nt
Cc1coc2cc3oc(=O)c(CCC(=O)NC4CC4)c(C)c3cc12,-0.8,-0.4,0.0,nt,70.2*,84.8*,54.4
CC1=C(O)c2ccccc2C(=O)C1=O,2.2,nt,-19.4,i,53.0,84.9*,48.9
O=C(C1CCC1)n1ccc2ccc(-c3ccc4ccn(Cc5ccccc5)c4c3)cc21,-4.9,nt,nt,nt,nt,nt,nt
CC(=O)c1cccc(NC(=O)c2cccc3c(-c4cccnc4)coc23)c1,-1.1,nt,-5.5,i,-5.7,nt,nt
Cc1ccc(-c2noc(CSc3nnc(-c4ccncc4)n3-c3ccc(C)cc3)n2)cc1,7.4,2.4,1.3,i,-11.5,nt,nt
CCCn1c(C)cc(C(=O)COc2ccc(C)nc2[N+](=O)[O-])c1C,-4.8,-0.6,-3.7,i,15.2,nt,nt
CCCCn1c(=N)n(CC(O)COc2cccc(C)c2)c2ccccc21 (centres undefined),0.1,-2.1,0.9,i,48.8,-8.8,29.9
CCSc1nc(C2CC2)cc(-c2cccs2)c1C#N,6.7,1.5,-0.1,i,-10.6,nt,nt
